From ChEMBL document CHEMBL5674876, “Epigenetic Activation of Pro-angiogenic Signaling Pathways in Human Endothelial Progenitors Increases Vasculogenesis” (Stem Cell Reports, 2017)
Active and inactive are the calls of the source. The calls are words filed in the database; no cut-off is given here.

Columns and labels:
HUVEC [1] = experiment: Effect on pro-angiogenic property in human umbilical cord derived endothelial colony forming cells assessed as cell migration treated at 330 nM for 10 hrs measured by crystal violet staining analysis based gap closure assay; assay type: functional
HUVEC [2] = experiment: Effect on pro-angiogenic property in human umbilical cord derived endothelial colony forming cells assessed as formation of capillary network on matrigel at 330 nM; assay type: functional, cell-based
Outline: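 Drug- or vehicle-pretreated ECFCs seeded at 5,000 cells/well on phenol-red-free growth-factor-reduced Matrigel in duplicate; after 24 hr stained with 5 μg/mL calcein 5 min at 37°C, imaged at 2.5×. Total tube length expressed as percentage of vehicle control ±SEM, three independent experiments.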

CC(/C=C/C(=O)NO)=C\[C@@H](C)C(=O)c1ccc(N(C)C)cc1
Activity (HUVEC [1]): Active | Activity (HUVEC [2]): Active
